Assay results: ChEMBL document CHEMBL1136006, “New PET imaging agent for the serotonin transporter: [(18)F]ACF (2-[(2-amino-4-chloro-5-fluorophenyl)thio]-N,N-dimethyl-benzenmethanamine)” (J Med Chem, 2002)

Legend:
Rattus norvegicus [1] = assay: Ratio of effect of pretreatment with methylphenidate with a dose of 2 mg/kg (i.v.) on specific binding of [18F]ACF in rat brain cerebellum to that of cerebellum; type: ADME, organism-based; set-up: dose 2 mg/kg, route intravenous; details: in vivo, iv
Procedure, shortened: (§1)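 Rats (three per point) pretreated iv with competing drug at 2 mg/kg or saline (control) 5 min before iv [18F]ACF (50 μCi). At 1 h post tracer, brain regions (cortex, striatum, hippocampus, cerebellum, hypothalamus, remainder) dissected, weighed, counted as % dose/g and expressed as ratio to cerebellum. Average ± SD; ANOVA with Dunnett's test vs saline controls, p < 0.05.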

Rattus norvegicus [2] = species on record: Rattus norvegicus; assay: Ratio of regional brain distribution of [18F]ACF radiolabeled compound in rat hippocampus to that of cerebellum after 120 min; type: ADME, organism-based; details: in vivo, 2 h
Procedure, shortened: (§2)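 Rats (three per group) under ether anesthesia got 30 μCi tracer in 0.2 mL saline into the femoral vein and were killed by cardiac excision at the stated time. Cortex, striatum, hippocampus, cerebellum, hypothalamus and the rest of brain were dissected, weighed and gamma counted. %dose/g was taken against counts of a diluted initial dose. Regional ratios are each region's %dose/g over cerebellum's. Mean ± SD.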

Rattus norvegicus [3] = species on record: Rattus norvegicus; assay: Regional brain distribution of [18F]-ACF radiolabeled compound in rat striatum after 240 min; type: ADME, organism-based; details: in vivo, 4 h; procedure, shortened: as §2
Rattus norvegicus [4] = assay: Ratio of effect of pretreatment with nisoxatine with a dose of 2 mg/kg (i.v.) on specific binding of [18F]ACF in rat brain striatum to that of cerebellum; type: ADME, organism-based; set-up: dose 2 mg/kg, route intravenous; details: in vivo, iv; procedure, shortened: as §1
Rattus norvegicus [5] = assay: Effect of pretreatment with methylphenidate with a dose of 2 mg/kg (i.v.) on specific binding of [18F]ACF in rat brain cerebellum; dose/g; type: ADME, organism-based; set-up: dose 2 mg/kg, route intravenous; details: in vivo, iv
Procedure, shortened: (§3)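 Rats pretreated iv with drug (2 mg/kg) or saline 5 min before iv [18F]ACF (50 μCi). Sacrificed 1 h after tracer. Brain regions were dissected, weighed and counted, and % dose/g was calculated against a diluted initial dose. Drug-treated rats were compared with saline controls by ANOVA/Dunnett's test (p<0.05). Three rats per point, average ± SD.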

Rattus norvegicus [6] = species on record: Rattus norvegicus; assay: Ratio of regional brain distribution of [18F]-ACF radiolabeled compound in rat remainder to that of cerebellum after 2 min; type: ADME, organism-based; details: in vivo; procedure, shortened: as §2
Rattus norvegicus [7] = species on record: Rattus norvegicus; assay: Ratio of regional brain distribution of [18F]-ACF radiolabeled compound in rat hippocampus to that of cerebellum after 240 min; type: ADME, organism-based; details: in vivo, 4 h
Procedure, shortened: (§4)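 Rats, three per time point, given 30 μCi tracer in 0.2 mL saline into femoral vein under ether anesthesia; killed at 2, 30, 60, 120 or 240 min. Cortex, striatum, hippocampus, cerebellum, hypothalamus and rest of brain dissected, weighed, counted; % dose/g against diluted initial dose, then each region divided by cerebellum. Average of three rats ± SD.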

[8] = Effect of pretreatment with nisoxatine with a dose of 2 mg/kg (i.v.) on specific binding of [18F]ACF in rat brain cerebellum; type: functional, organism-based; set-up: dose 2 mg/kg; procedure, shortened: as §3
Rattus norvegicus [9] = assay: Effect of pretreatment with (+)-McN5652 with a dose of 2 mg/kg (i.v.) on specific binding of [18F]ACF in rat brain hypothalamus; type: ADME, organism-based; set-up: dose 2 mg/kg, route intravenous; details: in vivo, iv; procedure, shortened: as §3
Rattus norvegicus [10] = species on record: Rattus norvegicus; assay: Organ distribution of [18F]-ACF radiolabeled compound in rat muscle after 60 min; type: ADME, organism-based, Muscle tissue; details: in vivo, 1 h
Procedure, shortened: (§5)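 Under ether anesthesia, 30 μCi no-carrier-added tracer in 0.2 mL saline injected into the femoral vein. Rats killed by cardiac excision at the stated time. Organs were removed, weighed and counted; % dose/organ was calculated against counts of a 1% initial-dose standard. Three rats per time, average ± SD.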

Rattus norvegicus [11] = species on record: Rattus norvegicus; assay: Regional brain distribution of [18F]-ACF radiolabeled compound in rat cortex after 240 min; type: ADME, organism-based; details: in vivo, 4 h; procedure, shortened: as §2
Rattus norvegicus [12] = species on record: Rattus norvegicus; assay: Regional brain distribution of [18F]-ACF radiolabeled compound in rat remainder (rest of brain) after 30 min; type: ADME, organism-based; details: in vivo, 0.5 h; procedure, shortened: as §2
Rattus norvegicus [13] = species on record: Rattus norvegicus; assay: Regional brain distribution of [18F]-ACF radiolabeled compound in rat cortex after 2 min; type: ADME, organism-based; details: in vivo; procedure, shortened: as §2
Rattus norvegicus [14] = species on record: Rattus norvegicus; assay: Organ distribution of [18F]ACF radiolabeled compound in rat liver after 240 min; type: ADME, organism-based; details: in vivo, 4 h
Procedure, shortened: (§6)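 Rats, three per time point, under ether anesthesia; 30 μCi tracer in 0.2 mL saline injected into femoral vein. Sacrificed by cardiac excision under ether at 2, 30, 60, 120 or 240 min. Organs removed, weighed and counted; % dose/organ calculated against counts of 1% of initial dose counted at the same time. Average of three rats ± SD.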

Rattus norvegicus [15] = species on record: Rattus norvegicus; assay: Organ distribution of [18F]-ACF radiolabeled compound in rat spleen after 60 min; type: ADME, organism-based; details: in vivo, 1 h; procedure, shortened: as §6
Rattus norvegicus [16] = species on record: Rattus norvegicus; assay: Organ distribution of [18F]ACF radiolabeled compound in rat heart after 60 min; type: ADME, organism-based; details: in vivo, 1 h; procedure, shortened: as §6
Rattus norvegicus [17] = species on record: Rattus norvegicus; assay: Ratio of regional brain distribution of [18F]ACF radiolabeled compound in rat cerebellum to that of cerebellum after 240 min; type: ADME, organism-based; details: in vivo, 4 h; procedure, shortened: as §2
Rattus norvegicus [18] = species on record: Rattus norvegicus; assay: Ratio of regional brain distribution of [18F]-ACF radiolabeled compound in rat cerebellum to that of cerebellum after 60 min; type: ADME, organism-based; details: in vivo, 1 h; procedure, shortened: as §4
Rattus norvegicus [19] = species on record: Rattus norvegicus; assay: Organ distribution of [18F]-ACF radiolabeled compound in rat spleen after 120 min; type: ADME, organism-based; details: in vivo, 2 h; procedure, shortened: as §5
Rattus norvegicus [20] = species on record: Rattus norvegicus; assay: Regional brain distribution of [18F]ACF radiolabeled compound in rat cortex after 30 min; type: ADME, organism-based; details: in vivo, 0.5 h; procedure, shortened: as §2
Rattus norvegicus [21] = species on record: Rattus norvegicus; assay: Ratio of regional brain distribution of [18F]ACF radiolabeled compound in rat striatum to that of cerebellum after 2 min; type: ADME, organism-based; details: in vivo; procedure, shortened: as §2
Rattus norvegicus [22] = species on record: Rattus norvegicus; assay: Organ distribution of [18F]ACF radiolabeled compound in rat blood after 120 min; type: ADME, organism-based; details: in vivo, 2 h; procedure, shortened: as §6
Rattus norvegicus [23] = species on record: Rattus norvegicus; assay: Organ distribution of [18F]-ACF radiolabeled compound in rat muscle after 240 min; type: ADME, organism-based, Muscle tissue; details: in vivo, 4 h; procedure, shortened: as §5
Rattus norvegicus [24] = species on record: Rattus norvegicus; assay: Organ distribution of [18F]ACF radiolabeled compound in rat brain after 120 min; type: ADME, organism-based; details: in vivo, 2 h; procedure, shortened: as §6
Rattus norvegicus [25] = species on record: Rattus norvegicus; assay: Ratio of regional brain distribution of [18F]-ACF radiolabeled compound in rat hypothalamus to that of cerebellum after 30 min; type: ADME, organism-based; details: in vivo, 0.5 h; procedure, shortened: as §2
Rattus norvegicus [26] = species on record: Rattus norvegicus; assay: Ratio of regional brain distribution of [18F]-ACF radiolabeled compound in rat hippocampus to that of cerebellum after 30 min; type: ADME, organism-based; details: in vivo, 0.5 h; procedure, shortened: as §4
Rattus norvegicus [27] = assay: Effect of pretreatment with nisoxatine with a dose of 2 mg/kg (i.v.) on specific binding of [18F]ACF in rat brain cortex; type: ADME, organism-based; set-up: dose 2 mg/kg, route intravenous; details: in vivo, iv; procedure, shortened: as §3
Rattus norvegicus [28] = species on record: Rattus norvegicus; assay: Ratio of regional brain distribution of [18F]-ACF radiolabeled compound in rat hypothalamus to that of cerebellum after 60 min; type: ADME, organism-based; details: in vivo, 1 h; procedure, shortened: as §2
Rattus norvegicus [29] = species on record: Rattus norvegicus; assay: Organ distribution of [18F]-ACF radiolabeled compound in rat bone after 30 min; type: ADME, organism-based, Bone element; details: in vivo, 0.5 h; procedure, shortened: as §5
Rattus norvegicus [30] = species on record: Rattus norvegicus; assay: Regional brain distribution of [18F]-ACF radiolabeled compound in rat hypothalamus after 240 min; type: ADME, organism-based; details: in vivo, 4 h; procedure, shortened: as §2
Rattus norvegicus [31] = species on record: Rattus norvegicus; assay: Organ distribution of [18F]-ACF radiolabeled compound in rat heart after 30 min; type: ADME, organism-based; details: in vivo, 0.5 h; procedure, shortened: as §5
Rattus norvegicus [32] = species on record: Rattus norvegicus; assay: Regional brain distribution of [18F]ACF radiolabeled compound in rat cerebellum after 30 min; type: ADME, organism-based; details: in vivo, 0.5 h; procedure, shortened: as §2
Rattus norvegicus [33] = species on record: Rattus norvegicus; assay: Regional brain distribution of [18F]-ACF radiolabeled compound in rat remainder (rest of brain) after 60 min; type: ADME, organism-based; details: in vivo, 1 h; procedure, shortened: as §2
Rattus norvegicus [34] = assay: Effect of pretreatment with (+)-McN5652 with a dose of 2 mg/kg (i.v.) on specific binding of [18F]ACF in rat brain hippocampus; type: ADME, organism-based; set-up: dose 2 mg/kg, route intravenous; details: in vivo, iv; procedure, shortened: as §3
Rattus norvegicus [35] = assay: Ratio of effect of pretreatment with (+)-McN5652 with a dose of 2 mg/kg (i.v.) on specific binding of [18F]ACF in rat brain cortex to that of cerebellum; type: ADME, organism-based; set-up: dose 2 mg/kg, route intravenous; details: in vivo, iv; procedure, shortened: as §1
Rattus norvegicus [36] = assay: Effect of pretreatment with nisoxatine with a dose of 2 mg/kg (i.v.) on specific binding of [18F]ACF in rat brain striatum; type: ADME, organism-based; set-up: dose 2 mg/kg, route intravenous; details: in vivo, iv; procedure, shortened: as §3

Ratio (Rattus norvegicus [1]): 1 | Ratio (Rattus norvegicus [2]): 2.67 | Dose/g (Rattus norvegicus [3]): 0.05% | Ratio (Rattus norvegicus [4]): 2.5 | Dose/g (Rattus norvegicus [5]): 0.17% | Ratio (Rattus norvegicus [6]): 1.32 | Ratio (Rattus norvegicus [7]): 1.99 | Dose/g (Rattus norvegicus [9]): 0.24% | Dose/g (Rattus norvegicus [10]): 7.69 % dose/organ | Dose/g (Rattus norvegicus [11]): 0.03% | Dose/g (Rattus norvegicus [12]): 0.67% | Dose/g (Rattus norvegicus [13]): 2.31% | Dose/g (Rattus norvegicus [14]): 3.55 % dose/organ | Dose/g (Rattus norvegicus [15]): 0.13 % dose/organ | Dose/g (Rattus norvegicus [16]): 0.11 % dose/organ | Ratio (Rattus norvegicus [17]): 1 | Ratio (Rattus norvegicus [18]): 1 | Dose/g (Rattus norvegicus [19]): 0.06 % dose/organ | Dose/g (Rattus norvegicus [20]): 0.62% | Ratio (Rattus norvegicus [21]): 1.41 | Dose/g (Rattus norvegicus [22]): 3.2 % dose/organ | Dose/g (Rattus norvegicus [23]): 2.08 % dose/organ | Dose/g (Rattus norvegicus [24]): 0.21 % dose/organ | Ratio (Rattus norvegicus [25]): 2.29 | Ratio (Rattus norvegicus [26]): 1.89 | Dose/g (Rattus norvegicus [27]): 0.37% | Ratio (Rattus norvegicus [28]): 3.53 | Dose/g (Rattus norvegicus [29]): 0.04 % dose/organ | Dose/g (Rattus norvegicus [30]): 0.05% | Dose/g (Rattus norvegicus [31]): 0.18 % dose/organ | Dose/g (Rattus norvegicus [32]): 0.37% | Dose/g (Rattus norvegicus [33]): 0.39% | Dose/g (Rattus norvegicus [34]): 0.34% | Ratio (Rattus norvegicus [35]): 1.43 | Dose/g (Rattus norvegicus [36]): 0.47%
SMILES: CN(C)Cc1ccccc1Sc1cc(F)c(Cl)cc1N
Dose/g [8]: 0.19%
